Values after ≈ are worked out from the molar mass of the structure shown.

The Kd is a measure of binding affinity in units of concentration. A word on the MIC: it is the lowest concentration that inhibits growth of the organism.

The target in series [1] is Mycobacterial ClpC1 FL (full-length protein) (Mycobacterium tuberculosis, UniProt P9WPC9). The series is described as follows: Binding affinity to full-length ClpC1 by surface plasmon resonance. To be noted: SPR, KD = kd/ka, 1:1 Langmuir model. The procedure, abridged:
(§1)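 Association (ka) and dissociation (kd) rate constants came from a global fit of double-referenced SPR data to a 1:1 Langmuir model, and KD was calculated as kd/ka. The same procedure was used for the mycobacterial ClpC1 N-terminal domain and for the full-length protein.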

In series [2] the target is Mycobacterial ClpC1-NTD (caseinolytic protein C1 N-terminal domain) (Mycobacterium tuberculosis, UniProt P9WPC9). In words: Binding affinity to ClpC1-NTD by surface plasmon resonance. To be noted: SPR, KD = kd/ka, 1:1 Langmuir model. The procedure, abridged:
as §1
For orientation: SPR reads the build-up and loss of mass on a sensor chip optically.

The next series can be described thus: Interconversion. Conditions: for Relative stability among diastereomers/epimers: hemiaminal equilibrium. The class given is physicochemical.
The test system of series [3] is M. tuberculosis. Conditions: previous study; cited from earlier work.
The test system of series [4] is M. tuberculosis. In words: MIC against M. tuberculosis, microplate Alamar Blue assay. The class given is cell-based. To be noted: Mycobacterium tuberculosis, read-out: MIC value (anti-Mtb).

Mycobacterial ClpC1-NTD (caseinolytic protein C1 N-terminal domain), sequence (P9WPC9 2-144): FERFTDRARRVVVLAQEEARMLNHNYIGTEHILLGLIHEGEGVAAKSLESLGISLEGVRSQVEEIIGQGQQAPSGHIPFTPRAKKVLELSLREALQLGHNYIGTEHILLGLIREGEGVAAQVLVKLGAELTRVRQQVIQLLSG
Mycobacterial ClpC1 FL (full-length protein), sequence (P9WPC9 whole entry, the tested form may be a part): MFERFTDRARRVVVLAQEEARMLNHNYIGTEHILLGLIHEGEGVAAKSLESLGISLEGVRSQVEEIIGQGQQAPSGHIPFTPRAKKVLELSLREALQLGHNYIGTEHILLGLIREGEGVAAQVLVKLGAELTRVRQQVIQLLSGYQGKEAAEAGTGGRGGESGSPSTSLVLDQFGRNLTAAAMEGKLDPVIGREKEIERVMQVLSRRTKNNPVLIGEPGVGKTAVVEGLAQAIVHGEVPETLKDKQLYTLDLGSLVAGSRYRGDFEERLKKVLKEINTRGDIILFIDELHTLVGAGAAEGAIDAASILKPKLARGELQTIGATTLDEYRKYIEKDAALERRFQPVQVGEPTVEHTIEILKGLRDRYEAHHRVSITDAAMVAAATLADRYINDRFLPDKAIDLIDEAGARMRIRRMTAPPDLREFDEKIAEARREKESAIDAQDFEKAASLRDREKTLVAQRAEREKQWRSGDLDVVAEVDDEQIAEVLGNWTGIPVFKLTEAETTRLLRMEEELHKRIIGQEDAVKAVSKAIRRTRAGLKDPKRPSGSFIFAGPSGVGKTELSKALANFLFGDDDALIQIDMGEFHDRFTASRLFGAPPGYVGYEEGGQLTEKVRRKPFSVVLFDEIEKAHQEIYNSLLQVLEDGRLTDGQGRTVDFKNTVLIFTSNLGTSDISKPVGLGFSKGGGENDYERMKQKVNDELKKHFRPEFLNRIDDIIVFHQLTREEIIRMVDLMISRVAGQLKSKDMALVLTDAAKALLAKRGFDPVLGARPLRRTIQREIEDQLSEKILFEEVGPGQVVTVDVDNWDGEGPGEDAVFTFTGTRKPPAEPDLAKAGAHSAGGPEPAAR

Take `CC=CCC1NC(=O)C(CC(C)C)N2C(=O)C(CC(C)C2OCCCC)N(C)C(=O)C(C)NC(=O)C(Cc2ccc(O)c([N+](=O)[O-])c2)NC(=O)C(CC(C)C)N(C)C(=O)C(Cc2cn(C(C)(C)C(O)CCl)c3ccccc23)NC1=O` (stereo not drawn) [rufomycinSS 1]: the Kd in series [1] was 724 nM; in series [2] it was 602 nM.

Take `C/C=C/C[C@@H]1NC(=O)[C@H](CC(C)C)N2C(=O)[C@H](C[C@@H](C)[C@@H]2O)N(C)C(=O)[C@H](C)NC(=O)[C@H](Cc2ccc(O)c([N+](=O)[O-])c2)NC(=O)[C@H](CC(C)C)N(C)C(=O)[C@H](Cc2cn(C(C)(C)[C@H]3CO3)c3ccccc23)NC1=O` [rufomycin 7]: in the series “Interconversion”, the “Relative stability among diastereomers/epimers” value was “most unstable diastereomer”. For the same molecule, the “Epimerization to rufomycin 6” value in the series “Interconversion” (quickly, during concentration) is given as ~ 50%.

In the case of `C/C=C/C[C@@H]1NC(=O)[C@H](CC(C)C)N2C(=O)[C@H](C[C@H](C)[C@H]2O)N(C)C(=O)[C@H](C)NC(=O)[C@H](Cc2ccc(O)c([N+](=O)[O-])c2)NC(=O)[C@H](CC(C)C)N(C)C(=O)[C@H](Cc2cn(C(C)(C)[C@H]3CO3)c3ccccc23)NC1=O` [rufomycin 4], the “MIC value (anti-Mtb)” value with M. tuberculosis [3] is recorded as ~ 0.020 μM.

As for `C/C=C/C[C@@H]1NC(=O)[C@H](CC(C)C)N2C(=O)[C@H](C[C@@H](C)[C@H]2O)N(C)C(=O)[C@H](C)NC(=O)[C@H](Cc2ccc(O)c([N+](=O)[O-])c2)NC(=O)[C@H](CC(C)C)N(C)C(=O)[C@H](Cc2cn(C(C)(C)[C@H]3CO3)c3ccccc23)NC1=O` [rufomycin 6], in the series “Interconversion”, the “Relative stability among diastereomers/epimers” value is recorded as “more stable epimer”. Besides, in the series “Interconversion” (slow conversion under aqueous conditions), the “Conversion to rufomycin 7” value is reported as ~ 5%.

With `CC=CCC1NC(=O)C(CC(C)C)N2C(=O)C(CC(C)C2OCCCC)N(C)C(=O)C(C)NC(=O)C(Cc2ccc(O)c([N+](=O)[O-])c2)NC(=O)C(CC(C)C)N(C)C(=O)C(Cc2cn(C(C)(C)C(O)CCl)c3ccccc23)NC1=O` (stereo not drawn) [rufomycinSS 2], the dissociation constant (Kd) in series [1] worked out at 29 nM; in series [2], 27 nM.

`C/C=C/C[C@@H]1NC(=O)[C@H](CC(C)C)N2C(=O)[C@H](C[C@@H](C)[C@H]2OCCCC)N(C)C(=O)[C@H](C)NC(=O)[C@H](Cc2ccc(O)c([N+](=O)[O-])c2)NC(=O)[C@H](CC(C)C)N(C)C(=O)[C@H](Cc2cn(C(C)(C)C(O)CCl)c3ccccc23)NC1=O` (stereo partly drawn) [rufomycinSS 3]: the figures for the Kd in series [1] and in series [2] were 171 nM and 211 nM, respectively. The MIC in the series on M. tuberculosis [4] was 4.3 µM (≈ 4.88 µg/mL).

Source of the values: article PMC8865217 (Journal of natural products, 2021).
